Measurements from ChEMBL document CHEMBL2331283, “Anti-inflammatory sesquiterpene derivatives from the leaves of Tripterygium wilfordii” (J Nat Prod, 2013).
pIC50: −log10 of the molar value.

Experiments:
A2780 = assay: Cytotoxicity against human A2780 cells by MTT assay; assay type: functional, cell-based
Procedure, shortened: (§1)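 MTT cytotoxicity assay on five human carcinoma lines: A549 (lung), Bel-7402 (liver), BGC-823 (stomach), HCT-8 (colon) and A2780 (ovarian). The assay was run following a published procedure. The read-out is an IC50.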

HCT-8 = assay: Cytotoxicity against human HCT8 cells by MTT assay; assay type: functional, cell-based; procedure, shortened: as §1
BGC-823 = assay: Cytotoxicity against human BGC823 cells by MTT assay; assay type: functional, cell-based; procedure, shortened: as §1
Bel-7402 = assay: Cytotoxicity against human Bel7402 cells by MTT assay; assay type: functional, cell-based; procedure, shortened: as §1
A549 = assay: Cytotoxicity against human A549 cells by MTT assay; assay type: functional, cell-based; procedure, shortened: as §1
RAW264.7 = assay: Inhibition of LPS-induced nitric oxide production in mouse RAW264.7 cells at 5 uM; assay type: functional

| SMILES | pIC50 (A2780) | pIC50 (HCT-8) | pIC50 (BGC-823) | pIC50 (Bel-7402) | pIC50 (A549) | inhibition at 5 µM (RAW264.7) |
| --- | --- | --- | --- | --- | --- | --- |
| CC(=O)O[C@@H]1[C@@H]2[C@@H](O)[C@@]34O[C@@]2(C)COC(=O)c2cnccc2C(C)C(C)(O)C(=O)O[C@@H]([C@H](OC(C)=O)[C@H](OC(C)=O)[C@@]3(COC(=O)c2ccoc2)[C@@H]1OC(C)=O)[C@]4(C)O (some centres not stated) [HYPOGLAUNINE E] | < 6.00 | < 6.00 | < 6.00 | < 6.00 | < 6.00 |  |
| CC(=O)OC[C@@]12[C@@H](OC(=O)c3ccoc3)CC[C@](C)(O)[C@]13OC(C)(C)[C@H]([C@@H](OC(C)=O)[C@H]2OC(=O)c1ccoc1)[C@H]3O (relative stereo) [TRIPTERSININ I] | < 6.00 | < 6.00 | < 6.00 | < 6.00 | < 6.00 | 45.5% |
| CC(=O)OC[C@]12[C@@H](OC(C)=O)[C@H](OC(C)=O)[C@@H]3[C@@H](OC(C)=O)[C@@]14O[C@@]3(C)COC(=O)c1cnccc1CCC(C)C(=O)O[C@@H]([C@H](OC(C)=O)[C@@H]2OC(C)=O)[C@]4(C)O (some centres not stated) [WILFORDININE E] | < 6.00 | < 6.00 | < 6.00 | < 6.00 | < 6.00 |  |
| C[C@@H]1C[C@H]2[C@@H]3CCC4=CC(=O)C=C[C@]4(C)[C@@]3(F)[C@@H](O)C[C@]2(C)[C@@]1(O)C(=O)CO [DEXAMETHASONE] |  |  |  |  |  | 70.4% |
| CC(=O)OC[C@@]12[C@@H](OC(=O)/C=C/c3ccccc3)CC[C@](C)(O)[C@]13OC(C)(C)[C@H]([C@@H](OC(C)=O)[C@H]2OC(=O)c1cccnc1)[C@H]3O (relative stereo) [TRIPTERSININ C] | < 6.00 | < 6.00 | < 6.00 | < 6.00 | < 6.00 |  |
| CC(=O)OC[C@]12[C@H](OC(C)=O)[C@H](OC(C)=O)[C@@H]3[C@@H](OC(C)=O)[C@@]14O[C@@]3(C)COC(=O)c1cccnc1C(C)C(C)C(=O)O[C@@H]([C@H](OC(C)=O)[C@@H]2OC(C)=O)[C@]4(C)O (some centres not stated) [EUONYMINE] | < 6.00 | < 6.00 | < 6.00 | < 6.00 | < 6.00 |  |
| CC(=O)OC[C@@]12[C@@H](OC(=O)/C=C\c3ccccc3)CC[C@](C)(O)[C@]13OC(C)(C)[C@H]([C@@H](OC(C)=O)[C@H]2OC(=O)c1cccnc1)[C@H]3O (relative stereo) [TRIPTERSININ D] | < 6.00 | < 6.00 | < 6.00 | < 6.00 | < 6.00 |  |
| CC(=O)OC[C@]12[C@H](OC(C)=O)[C@H](OC(C)=O)[C@@H]3[C@@H](OC(C)=O)[C@@]14O[C@@]3(C)COC(=O)c1cnccc1C(C)C(C)C(=O)O[C@@H]([C@H](O)[C@@H]2OC(C)=O)[C@]4(C)O (some centres not stated) [WILFORDININE A] | < 6.00 | < 6.00 | < 6.00 | < 6.00 | < 6.00 | 59% |
| CC(=O)O[C@@H]1[C@@H]2[C@@H](OC(C)=O)[C@@]34O[C@@]2(C)COC(=O)c2cnccc2C(C)C(C)(O)C(=O)O[C@@H]([C@H](OC(C)=O)[C@H](OC(C)=O)[C@@]3(COC(=O)c2ccco2)[C@@H]1OC(C)=O)[C@]4(C)O (some centres not stated) [HYPOGLAUNINE A] | < 6.00 | < 6.00 | < 6.00 | < 6.00 | < 6.00 |  |
| CC(=O)OC[C@@]12[C@@H](OC(=O)/C=C/c3ccccc3)CC[C@](C)(O)[C@]13OC(C)(C)[C@H](C(=O)[C@H]2OC(=O)c1cccnc1)[C@H]3O (relative stereo) [TRIPTERSININ A] | < 6.00 | < 6.00 | < 6.00 | < 6.00 | < 6.00 | 47.3% |
| C/C=C(\C)C(=O)O[C@H]1[C@H](OC(C)=O)[C@@H]2[C@@H](OC(=O)c3cccnc3)[C@@]3(OC2(C)C)[C@@]1(COC(C)=O)[C@@H](OC(C)=O)CC[C@]3(C)O (relative stereo) | < 6.00 | < 6.00 | < 6.00 | < 6.00 | < 6.00 |  |
| CC(=O)OC[C@@]12[C@@H](OC(=O)c3ccoc3)CC[C@](C)(O)[C@]13OC(C)(C)[C@H]([C@@H](OC(=O)c1cccnc1)[C@H]2OC(=O)c1ccoc1)[C@H]3OC(C)=O (relative stereo) [TRIPTERSININ H] | < 6.00 | < 6.00 | < 6.00 | < 6.00 | < 6.00 |  |
| CC(=O)OC[C@@]12[C@@H](OC(C)=O)CC[C@](C)(O)[C@]13OC(C)(C)[C@H]([C@@H](O)[C@H]2OC(=O)c1ccoc1)[C@H]3OC(=O)c1ccoc1 (relative stereo) [TRIPTERSININ J] | < 6.00 | < 6.00 | < 6.00 | < 6.00 | < 6.00 |  |
| CC(=O)OC[C@@]12[C@@H](OC(=O)/C=C\c3ccccc3)CC[C@](C)(O)[C@]13OC(C)(C)[C@H]([C@@H](OC(C)=O)[C@H]2OC(=O)c1cccnc1)[C@H]3OC(C)=O (relative stereo) [TRIPTERSININ E] | < 6.00 | < 6.00 | < 6.00 | < 6.00 | < 6.00 |  |
| CC(=O)OC[C@]12[C@H](OC(C)=O)[C@H](OC(C)=O)[C@@H]3[C@@H](OC(C)=O)[C@@]14O[C@@]3(C)COC(=O)c1cccnc1CCC(C)C(=O)O[C@@H]([C@H](OC(C)=O)[C@@H]2OC(C)=O)[C@]4(C)O (some centres not stated) [EUONINE] | < 6.00 | < 6.00 | < 6.00 | < 6.00 | < 6.00 | 54.7% |
| CC(=O)OC[C@]12[C@H](OC(C)=O)[C@H](OC(C)=O)[C@@H]3[C@@H](OC(C)=O)[C@@]14O[C@@]3(C)COC(=O)c1cccnc1CCC(C)(O)C(=O)O[C@@H]([C@H](OC(=O)c1ccco1)[C@@H]2OC(C)=O)[C@]4(C)O (some centres not stated) [WILFORTRINE] | < 6.00 | < 6.00 | < 6.00 | < 6.00 | < 6.00 |  |
| CC(=O)OC[C@]12[C@H](OC(C)=O)[C@H](OC(C)=O)[C@@H]3[C@@H](OC(C)=O)[C@@]14O[C@@]3(C)COC(=O)c1cnccc1C(C)C(C)C(=O)O[C@@H]([C@H](OC(C)=O)[C@@H]2OC(C)=O)[C@]4(C)O (some centres not stated) [PERITASSIN A] | < 6.00 | < 6.00 | < 6.00 | < 6.00 | < 6.00 | 48.2% |
| CC(=O)OC[C@@]12[C@@H](OC(C)=O)CC[C@](C)(O)[C@]13OC(C)(C)[C@H]([C@@H](OC(C)=O)[C@H]2OC(=O)c1ccoc1)[C@H]3OC(=O)c1cccnc1 (relative stereo) [TRIPTERSININ F] | < 6.00 | < 6.00 | < 6.00 | < 6.00 | < 6.00 |  |
| CC(=O)OC[C@@]12[C@@H](OC(C)=O)CC[C@](C)(O)[C@]13OC(C)(C)[C@H]([C@@H](OC(=O)c1cccnc1)[C@H]2OC(=O)c1ccoc1)[C@H]3OC(C)=O (relative stereo) [TRIPTERSININ G] | < 6.00 | < 6.00 | < 6.00 | < 6.00 | < 6.00 |  |
| CC(=O)OC[C@@]12[C@@H](OC(=O)c3ccoc3)CC[C@](C)(O)[C@]13OC(C)(C)[C@H]([C@@H](OC(C)=O)[C@H]2OC(=O)c1ccoc1)[C@H]3OC(C)=O (relative stereo) [TRIPTERSININ K] | < 6.00 | < 6.00 | < 6.00 | < 6.00 | < 6.00 | 49.9% |
| CC(=O)OC[C@@]12[C@@H](OC(=O)/C=C\c3ccccc3)CC[C@](C)(O)[C@]13OC(C)(C)[C@H](C(=O)[C@H]2OC(=O)c1cccnc1)[C@H]3O (relative stereo) [TRIPTERSININ B] | < 6.00 | < 6.00 | < 6.00 | < 6.00 | < 6.00 |  |
